Assay results as given in ChEMBL document CHEMBL5154945, “Discovery and Optimization of Pyrrolopyrimidine Derivatives as Selective Disruptors of the Perinucleolar Compartment, a Marker of Tumor Progression toward Metastasis” (J Med Chem, 2022).
pIC50: −log10 of the molar value. Several values for one entry are separate records, joined by “and”; a condition that tells them apart may be missing. Identical values can stand only once.

Assays:
[1] = system: NCI-H23; experiment: Anticancer activity against human NCI-H23 cells assessed as cell growth inhibition; format: functional, cell-based; details: dose 1-100 µM, DDE = dose-dependent effect
[2] = system: PC-3M; experiment: Anticancer activity in human PC-3M cells expressing PTB/GFP fusion protein assessed as perinucleolar compartment disassembly and measured after 24 hrs by Hoechst 33342 staining based microscopic method; format: functional, cell-based
In short: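 Imaged by high-content microscopy. Nuclei with PNC spots ≥3 and >0 scored positive. PNC prevalence % = PNC-positive nuclei/total nuclei ×100, normalized to DMSO (0% activity) and 0% PNC (−100%). IC50 from concentration-response.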

[3] = system: T47D; experiment: Anticancer activity against human T47D cells assessed as cell growth inhibition; format: functional, cell-based; details: dose 1-100 µM, DDE = dose-dependent effect
[4] = molecular target: Beta-2 adrenergic receptor (Homo sapiens) (UniProt P07550); experiment: Binding affinity to beta2 receptor (unknown origin) at 10000 nM by radioligand displacement assay relative to control
Beta-2 adrenergic receptor (Homo sapiens), sequence (P07550 whole entry, looked up): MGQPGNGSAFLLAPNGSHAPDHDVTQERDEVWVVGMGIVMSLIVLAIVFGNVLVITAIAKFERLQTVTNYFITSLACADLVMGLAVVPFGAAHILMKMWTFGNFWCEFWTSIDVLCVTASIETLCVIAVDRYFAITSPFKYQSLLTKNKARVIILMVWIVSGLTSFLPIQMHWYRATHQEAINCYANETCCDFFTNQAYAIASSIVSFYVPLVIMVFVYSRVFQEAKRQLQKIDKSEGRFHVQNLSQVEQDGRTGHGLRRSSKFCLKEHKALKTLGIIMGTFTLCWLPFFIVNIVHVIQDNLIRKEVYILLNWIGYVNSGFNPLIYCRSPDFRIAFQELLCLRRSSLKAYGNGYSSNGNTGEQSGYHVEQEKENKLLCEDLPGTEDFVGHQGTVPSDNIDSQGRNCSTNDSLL

[5] = molecular target: Sigma non-opioid intracellular receptor 1 (Homo sapiens) (UniProt Q99720); experiment: Binding affinity to sigma1 receptor (unknown origin) at 10000 nM by radioligand displacement assay relative to control
Sigma non-opioid intracellular receptor 1 (Homo sapiens), sequence (Q99720 whole entry): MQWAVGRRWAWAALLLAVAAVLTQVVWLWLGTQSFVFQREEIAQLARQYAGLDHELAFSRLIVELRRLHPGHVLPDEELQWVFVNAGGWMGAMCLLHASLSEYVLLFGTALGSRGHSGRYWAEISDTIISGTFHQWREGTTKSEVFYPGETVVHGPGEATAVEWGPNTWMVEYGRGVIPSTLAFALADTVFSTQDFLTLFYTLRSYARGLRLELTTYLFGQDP

[6] = system: SK-OV-3; experiment: Anticancer activity against human SK-OV-3 cells assessed as cell growth inhibition; format: functional, cell-based; details: dose 1-100 µM, DDE = dose-dependent effect
[7] = system: HOP-62; experiment: Anticancer activity against human HOP-62 cells assessed as cell growth inhibition; format: functional, cell-based; details: dose 1-100 µM, DDE = dose-dependent effect
[8] = molecular target: D(1B) dopamine receptor (Homo sapiens) (UniProt P21918); experiment: Binding affinity to D5 receptor (unknown origin) at 10000 nM by radioligand displacement assay relative to control
D(1B) dopamine receptor (Homo sapiens), sequence (P21918 whole entry, the tested form may be a part): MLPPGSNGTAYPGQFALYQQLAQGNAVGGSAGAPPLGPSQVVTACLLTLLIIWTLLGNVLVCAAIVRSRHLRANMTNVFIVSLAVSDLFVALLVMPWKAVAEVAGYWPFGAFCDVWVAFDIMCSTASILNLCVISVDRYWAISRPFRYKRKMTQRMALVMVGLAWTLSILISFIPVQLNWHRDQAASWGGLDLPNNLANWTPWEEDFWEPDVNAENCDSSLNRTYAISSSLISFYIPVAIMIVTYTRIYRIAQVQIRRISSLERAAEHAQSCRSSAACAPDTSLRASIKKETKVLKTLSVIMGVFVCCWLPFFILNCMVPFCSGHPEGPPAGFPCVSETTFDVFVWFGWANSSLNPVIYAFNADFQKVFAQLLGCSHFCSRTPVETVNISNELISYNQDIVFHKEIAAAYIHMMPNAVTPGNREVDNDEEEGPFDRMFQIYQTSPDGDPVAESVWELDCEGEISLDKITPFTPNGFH

[9] = system: PC-3M; experiment: Antiproliferative activity against human PC-3M cells expressing PTB/GFP fusion protein assessed as cell growth inhibition at < 100 nM and measured every four hrs for 130 hrs by IncuCyte zoom live cell analysis; format: functional, cell-based; details: DDE = dose-dependent effect
In short: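 PC3M cells stably expressing GFP-PTB, grown in DMEM with 10% FBS and 1% penicillin/streptomycin, seeded at 1.25×10^4 cells/ml in 384-well plates and left overnight at 37 °C, 5% CO2. Compound added in DMEM to give 11 final concentrations from 10 nM to 20 μM. Brightfield images were taken every 4 h for about 130 h and scored as percent confluence.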

[10] = molecular target: 5-hydroxytryptamine receptor 6 (Homo sapiens) (UniProt P50406); experiment: Binding affinity to 5-HT6 receptor (unknown origin) at 10000 nM by radioligand displacement assay relative to control
5-hydroxytryptamine receptor 6 (Homo sapiens), sequence (P50406 whole entry): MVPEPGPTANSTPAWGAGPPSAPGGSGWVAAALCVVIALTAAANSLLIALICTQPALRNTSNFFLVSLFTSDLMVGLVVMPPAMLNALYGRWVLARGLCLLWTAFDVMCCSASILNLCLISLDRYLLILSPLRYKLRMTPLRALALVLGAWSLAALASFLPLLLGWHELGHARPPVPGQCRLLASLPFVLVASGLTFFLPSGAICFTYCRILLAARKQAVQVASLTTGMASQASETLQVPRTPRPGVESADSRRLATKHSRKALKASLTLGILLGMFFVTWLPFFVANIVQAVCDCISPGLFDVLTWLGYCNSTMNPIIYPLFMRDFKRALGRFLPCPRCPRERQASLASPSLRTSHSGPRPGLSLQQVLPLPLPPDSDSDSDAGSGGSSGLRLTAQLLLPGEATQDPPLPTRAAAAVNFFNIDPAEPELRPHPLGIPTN

[11] = AUC (0 to 48 hrs) in female BALB/c mouse at 25 mg/kg, ip at 48 hrs by LC-MS/MS analysis; format: ADME, organism-based; design: time 48 hrs, dose 25 mg/kg, route ip; details: in vivo
In short: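 Fed female BALB/c mice, about 6–8 weeks old and 25–30 g, received a single IP dose. The vehicle was 5-10% NMP + 20% PEG400 + 70-75% (25% HP-β-CD in water), with the drug at 2.5/0.5 mg/mL. Blood was taken by retro-orbital puncture under isoflurane into K2EDTA tubes, 3 mice per time point, over 48 h. Plasma was prepared at 2000 g, 5 min, 4 °C, and measured by LC/MS/MS.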

[12] = system: KM12; experiment: Anticancer activity against human KM12 cells assessed as cell growth inhibition; format: functional, cell-based; details: dose 1-100 µM, DDE = dose-dependent effect
[13] = molecular target: 5-hydroxytryptamine receptor 5A (Homo sapiens) (UniProt P47898); experiment: Binding affinity to 5-HT5A receptor (unknown origin) at 10000 nM by radioligand displacement assay relative to control
5-hydroxytryptamine receptor 5A (Homo sapiens), sequence (P47898 whole entry): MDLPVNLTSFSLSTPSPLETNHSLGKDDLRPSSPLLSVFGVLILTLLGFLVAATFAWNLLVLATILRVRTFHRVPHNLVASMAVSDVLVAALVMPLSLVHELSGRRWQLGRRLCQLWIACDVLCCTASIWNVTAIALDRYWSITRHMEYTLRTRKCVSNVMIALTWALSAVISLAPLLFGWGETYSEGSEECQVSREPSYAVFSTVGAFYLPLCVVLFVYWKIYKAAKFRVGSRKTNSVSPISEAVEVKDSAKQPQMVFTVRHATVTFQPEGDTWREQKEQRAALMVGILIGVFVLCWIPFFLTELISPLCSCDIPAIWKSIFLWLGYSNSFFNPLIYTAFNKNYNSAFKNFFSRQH

[14] = system: SW-620; experiment: Anticancer activity against human SW-620 cells assessed as cell growth inhibition; format: functional, cell-based; details: dose 1-100 µM, DDE = dose-dependent effect
[15] = system: OVCAR-5; experiment: Anticancer activity against human OVCAR-5 cells assessed as cell growth inhibition; format: functional, cell-based; details: dose 1-100 µM, DDE = dose-dependent effect
[16] = molecular target: 5-hydroxytryptamine receptor 1D (Homo sapiens) (UniProt P28221); experiment: Binding affinity to 5-HT1D receptor (unknown origin) at 10000 nM by radioligand displacement assay relative to control
5-hydroxytryptamine receptor 1D (Homo sapiens), sequence (P28221 whole entry): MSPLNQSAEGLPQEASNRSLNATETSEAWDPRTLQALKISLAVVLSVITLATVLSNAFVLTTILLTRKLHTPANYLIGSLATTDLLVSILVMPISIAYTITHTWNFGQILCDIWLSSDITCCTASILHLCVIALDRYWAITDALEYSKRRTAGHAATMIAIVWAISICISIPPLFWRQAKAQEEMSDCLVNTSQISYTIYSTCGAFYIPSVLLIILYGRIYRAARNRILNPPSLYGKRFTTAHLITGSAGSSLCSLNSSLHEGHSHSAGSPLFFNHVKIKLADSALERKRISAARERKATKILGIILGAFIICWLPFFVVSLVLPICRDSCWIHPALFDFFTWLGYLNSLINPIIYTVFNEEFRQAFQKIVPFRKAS

[17] = molecular target: D(1A) dopamine receptor (Homo sapiens) (UniProt P21728); experiment: Binding affinity to D1 receptor (unknown origin) at 10000 nM by radioligand displacement assay relative to control
D(1A) dopamine receptor (Homo sapiens), sequence (P21728 whole entry): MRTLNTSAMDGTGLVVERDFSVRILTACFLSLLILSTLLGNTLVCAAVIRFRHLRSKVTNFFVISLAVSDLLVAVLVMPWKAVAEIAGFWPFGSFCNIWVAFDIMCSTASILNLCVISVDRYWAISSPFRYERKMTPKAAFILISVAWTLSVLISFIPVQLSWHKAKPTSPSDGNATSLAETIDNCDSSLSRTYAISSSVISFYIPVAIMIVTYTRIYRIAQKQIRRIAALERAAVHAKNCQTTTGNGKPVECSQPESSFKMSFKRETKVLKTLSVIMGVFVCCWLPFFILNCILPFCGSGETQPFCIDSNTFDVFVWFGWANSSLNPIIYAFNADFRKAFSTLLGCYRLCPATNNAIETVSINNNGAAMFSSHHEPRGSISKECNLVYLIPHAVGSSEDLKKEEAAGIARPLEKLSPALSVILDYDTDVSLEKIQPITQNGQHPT

[18] = system: SNB-75; experiment: Anticancer activity against human SNB-75 cells assessed as cell growth inhibition; format: functional, cell-based; details: dose 1-100 µM, DDE = dose-dependent effect
[19] = system: NCI-H322M; experiment: Anticancer activity against human NCI-H322M cells assessed as cell growth inhibition; format: functional, cell-based; details: dose 1-100 µM, DDE = dose-dependent effect
[20] = molecular target: Alpha-1A adrenergic receptor (Homo sapiens) (UniProt P35348); experiment: Binding affinity to alpha1A receptor (unknown origin) at 10000 nM by radioligand displacement assay relative to control
Alpha-1A adrenergic receptor (Homo sapiens), sequence (P35348 whole entry): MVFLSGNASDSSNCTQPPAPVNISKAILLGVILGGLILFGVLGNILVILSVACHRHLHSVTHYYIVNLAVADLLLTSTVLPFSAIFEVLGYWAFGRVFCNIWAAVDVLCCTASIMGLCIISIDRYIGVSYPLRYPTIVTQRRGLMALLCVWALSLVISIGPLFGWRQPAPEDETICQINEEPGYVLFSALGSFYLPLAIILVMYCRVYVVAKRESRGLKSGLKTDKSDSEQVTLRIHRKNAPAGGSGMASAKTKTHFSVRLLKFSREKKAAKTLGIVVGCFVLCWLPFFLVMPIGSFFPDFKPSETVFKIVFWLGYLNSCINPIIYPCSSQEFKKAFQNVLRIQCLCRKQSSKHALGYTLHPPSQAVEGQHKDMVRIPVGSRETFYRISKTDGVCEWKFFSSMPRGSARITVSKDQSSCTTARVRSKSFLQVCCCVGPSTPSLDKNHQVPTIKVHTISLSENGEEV

[21] = Kinetic solubility of compound
[22] = Tmax in female BALB/c mouse at 25 mg/kg, ip and measured upto 48 hrs by LC-MS/MS analysis; format: ADME, organism-based; details: in vivo
In short: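 Fed female BALB/c mice, about 6–8 weeks old and 25–30 g, received a single IP dose of 5 or 25 mpk in NMP/PEG400/HP-β-CD aqueous vehicle (0.5 mg/mL for the 5 mpk dose). Three mice per time point were sampled up to 48 h by retro-orbital bleed under isoflurane into K2EDTA. Plasma was spun at 2000 g, 4 °C, frozen at -80 °C, and assayed by LC/MS/MS.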

[23] = system: Hs-578T; experiment: Anticancer activity against human Hs-578T cells assessed as cell growth inhibition; format: functional, cell-based; details: dose 1-100 µM, DDE = dose-dependent effect
[24] = molecular target: GABA-A receptor; anion channel (Homo sapiens) (UniProt P14867+P47870+P18507+P28472+P48169+Q99928+Q9UN88+P34903+O00591+O14764+Q8N1C3+P18505+P78334+P47869+P31644+Q16445); experiment: Binding affinity to GABAA receptor (unknown origin) at 10000 nM by radioligand displacement assay relative to control; format: protein-complex assay
[25] = system: HCT-116; experiment: Anticancer activity against human HCT-116 cells assessed as cell growth inhibition; format: functional, cell-based; details: dose 1-100 µM, DDE = dose-dependent effect
[26] = system: ACHN; experiment: Anticancer activity against human ACHN cells assessed as cell growth inhibition; format: functional, cell-based; details: dose 1-100 µM, DDE = dose-dependent effect
[27] = system: SNB-19; experiment: Anticancer activity against human SNB-19 cells assessed as cell growth inhibition; format: functional, cell-based; details: dose 1-100 µM, DDE = dose-dependent effect
[28] = molecular target: Alpha-2B adrenergic receptor (Homo sapiens) (UniProt P18089); experiment: Binding affinity to alpha2B receptor (unknown origin) at 10000 nM by radioligand displacement assay relative to control
Alpha-2B adrenergic receptor (Homo sapiens), sequence (P18089 whole entry): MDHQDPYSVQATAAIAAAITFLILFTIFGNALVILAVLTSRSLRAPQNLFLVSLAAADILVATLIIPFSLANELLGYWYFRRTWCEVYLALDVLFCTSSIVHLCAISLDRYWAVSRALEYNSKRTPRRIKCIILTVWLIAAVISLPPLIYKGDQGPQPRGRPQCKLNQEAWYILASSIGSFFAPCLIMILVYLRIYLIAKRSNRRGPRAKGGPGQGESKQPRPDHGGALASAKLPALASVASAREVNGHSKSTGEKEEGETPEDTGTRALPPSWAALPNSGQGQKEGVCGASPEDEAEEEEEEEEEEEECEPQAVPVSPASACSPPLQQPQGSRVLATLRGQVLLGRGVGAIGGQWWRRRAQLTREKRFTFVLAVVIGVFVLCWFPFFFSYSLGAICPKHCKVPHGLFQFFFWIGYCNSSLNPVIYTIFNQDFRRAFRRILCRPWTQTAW

[29] = system: U-251; experiment: Anticancer activity against human U-251 cells assessed as cell growth inhibition; format: functional, cell-based; details: dose 1-100 µM, DDE = dose-dependent effect
[30] = system: PC-3M; experiment: Antiproliferative activity against human PC-3M cells expressing PTB/GFP fusion protein assessed as inhibition of nucleolar volume measured after 24 hrs by Nucleolar-id Green Detection based confocal microscopic analysis; format: functional, cell-based
[31] = system: CCRF-CEM; experiment: Anticancer activity against human CCRF-CEM cells assessed as cell growth inhibition; format: functional, cell-based; details: dose 1-100 µM, DDE = dose-dependent effect
[32] = system: MDA-MB-231; experiment: Anticancer activity against human MDA-MB-231 cells assessed as cell growth inhibition; format: functional, cell-based; details: dose 1-100 µM, DDE = dose-dependent effect
[33] = system: NCI-H226; experiment: Anticancer activity against human NCI-H226 cells assessed as cell growth inhibition; format: functional, cell-based; details: dose 1-100 µM, DDE = dose-dependent effect
[34] = in vitro; details: human, PC-3M cells expressing PTB/GFP fusion protein
[35] = system: NCI-H460; experiment: Anticancer activity against human NCI-H460 cells assessed as cell growth inhibition; format: functional, cell-based; details: dose 1-100 µM, DDE = dose-dependent effect

N=c1c2c(-c3ccccc3)c(-c3ccccc3)n(Cc3ccccc3)c2ncn1[C@H]1CC[C@H](O)CC1 [ML-246]
Activity [1]: Dde
pIC50 ([2]; read-out: IC50): 6.70
IC50 ([2]; read-out: pIC50 (converted)): 178 nM
Activity [3]: Dde
Activity [4]: < 50%
Activity [5]: < 50%
Activity [6]: Dde
Activity [7]: Dde
Activity [8]: < 50%
Activity [9]: Dde
Activity [10]: < 50%
AUC [11]: 57.64 µM·h
Activity [12]: Dde
Activity [13]: < 50%
Activity [14]: Dde
Activity [15]: Dde
Activity [16]: < 50%
Activity [17]: < 50%
Activity [18]: Dde
Activity [19]: Dde
Activity [20]: < 50%
solubility kinetic [21]: > 99 µM and > 47 µg/mL
Tmax [22]: 30 min
Activity [23]: Dde
Activity [24]: < 50%
Activity [25]: Dde
Activity [26]: Dde
Activity [27]: Dde
Activity [28]: < 50%
Activity [29]: Dde
pIC50 [30]: 6.21
Activity [31]: Dde
Activity [32]: Dde
Activity [33]: Dde
selectivity ratio [34]: 38.3
Activity [35]: Dde
